Data set [1] deals with T1, Acetylcholinesterase (Rattus norvegicus) (UniProt P37136).
T1 sequence (whole entry): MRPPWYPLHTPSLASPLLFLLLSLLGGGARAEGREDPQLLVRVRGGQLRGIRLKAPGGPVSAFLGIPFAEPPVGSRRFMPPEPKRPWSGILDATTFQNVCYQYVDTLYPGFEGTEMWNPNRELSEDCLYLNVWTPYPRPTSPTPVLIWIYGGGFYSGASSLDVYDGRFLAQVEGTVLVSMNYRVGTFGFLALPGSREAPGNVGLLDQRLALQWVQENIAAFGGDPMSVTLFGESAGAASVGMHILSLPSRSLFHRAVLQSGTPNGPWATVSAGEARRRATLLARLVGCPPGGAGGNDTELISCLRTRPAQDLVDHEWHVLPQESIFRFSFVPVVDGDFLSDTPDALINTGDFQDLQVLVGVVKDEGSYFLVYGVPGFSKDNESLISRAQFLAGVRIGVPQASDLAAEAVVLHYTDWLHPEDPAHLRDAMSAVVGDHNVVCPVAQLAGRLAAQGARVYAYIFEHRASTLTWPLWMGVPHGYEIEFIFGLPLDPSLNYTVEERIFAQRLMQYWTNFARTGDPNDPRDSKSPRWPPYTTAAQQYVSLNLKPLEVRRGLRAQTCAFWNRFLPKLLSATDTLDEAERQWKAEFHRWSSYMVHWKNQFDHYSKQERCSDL
Description: Inhibition of AChE in Wistar rat brain homogenates at 1 uM by Ellman's method. Type of data set: tissue-based. Particulars: TDE = time-dependent effect. Put shortly: (§1)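 Modified Ellman method on rat brain homogenate enzymes, with acetylthiocholine as AChE substrate and butyrylthiocholine as BuChE substrate. For concentration–response, enzymes were preincubated with inhibitor for 3 h, and IC50 was obtained by nonlinear curve fitting. Mean ± SEM of three to five independent experiments, each in triplicate. The 1 µM AChE inhibition was followed as a time course.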

In data set [2] the target is Butyrylcholinesterase (Rattus norvegicus) (UniProt Q9JKC1). Put plainly: Inhibition of BuChE in Wistar rat brain homogenates at 1 uM by Ellman's method. Particulars: TDE = time-dependent effect. Type of data set: tissue-based. Background: Ellman's reagent forms a yellow product with free thiols.
Data set [3] concerns SH-SY5Y. Description: Cytotoxicity against human SH-SY5Y cells assessed as cell viability at 1 uM after 48 hrs by MTT assay relative to control. Type of data set: cell-based. The method in brief:
(§2)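 Human SH-SY5Y neuroblastoma cells were exposed to compound for 48 h, and viability was read by MTT assay. Mean ± SEM of three independent experiments.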

The subject of data set [4] is SH-SY5Y. Put plainly: Cytotoxicity against human SH-SY5Y cells assessed as decrease in cell viability at 10 uM after 48 hrs by MTT assay relative to control. The class given is cell-based. Put shortly:
as §2
For orientation: Formazan colour is commonly taken as a measure of viable cells.

Data set [5] has as its system SH-SY5Y. Description: Cytotoxicity against human SH-SY5Y cells assessed as decrease in cell viability at 25 uM after 48 hrs by MTT assay relative to control. The class given is cell-based. The method in brief: as §2
Data set [6] has as its system SH-SY5Y. Description: Cytotoxicity against human SH-SY5Y cells assessed as decrease in cell viability at 50 uM after 48 hrs by MTT assay relative to control. Type of data set: cell-based. Put shortly:
as §2

Another data set addresses T2, Acetylcholinesterase (Rattus norvegicus, UniProt P37136).
T2 sequence (P37136 whole entry): T1 sequence (whole entry)
Put plainly: Inhibition of AChE in Wistar rat brain homogenates by Ellman's method. Type of data set: tissue-based. Put shortly:
as §1

In another data set the target is Butyrylcholinesterase (Rattus norvegicus, UniProt Q9JKC1). Description: Inhibition of BuChE in Wistar rat brain homogenates by Ellman's method. The class given is tissue-based. Put shortly:
as §1

Another data set is filed under the species Rattus norvegicus. Put plainly: Selectivity ratio of IC50 for BuChE to IC50 for AChE in Wistar rat brain homogenates. Type of data set: tissue-based. Put shortly: as §1
The target of data set [7] is Acetylcholinesterase (Electrophorus electricus) (UniProt O42275). Description: Induction of electric eel AChE-mediated drug hydrolysis assessed as release of HLA20-iron complex at 0.2 mM by UV visible spectroscopy in presence of FeSO4. The method in brief:
(§3)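 UV/vis absorption spectra were recorded in 5% NH4Ac, pH 7. Prochelator (0.2 mM) was activated before adding CuSO4 or FeSO4 (0.2 mM).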

The target is the same in data set [8]. Put plainly: […] of electric eel AChE-mediated drug hydrolysis assessed as release of HLA20-copper complex at 0.2 mM by UV visible spectroscopy in presence of CuSO4. Put shortly:
as §3

Active and inactive are the calls of the source. No cut-off for these calls is given here.

Acetylcholinesterase (Electrophorus electricus), sequence (O42275 24-633 limits assumed): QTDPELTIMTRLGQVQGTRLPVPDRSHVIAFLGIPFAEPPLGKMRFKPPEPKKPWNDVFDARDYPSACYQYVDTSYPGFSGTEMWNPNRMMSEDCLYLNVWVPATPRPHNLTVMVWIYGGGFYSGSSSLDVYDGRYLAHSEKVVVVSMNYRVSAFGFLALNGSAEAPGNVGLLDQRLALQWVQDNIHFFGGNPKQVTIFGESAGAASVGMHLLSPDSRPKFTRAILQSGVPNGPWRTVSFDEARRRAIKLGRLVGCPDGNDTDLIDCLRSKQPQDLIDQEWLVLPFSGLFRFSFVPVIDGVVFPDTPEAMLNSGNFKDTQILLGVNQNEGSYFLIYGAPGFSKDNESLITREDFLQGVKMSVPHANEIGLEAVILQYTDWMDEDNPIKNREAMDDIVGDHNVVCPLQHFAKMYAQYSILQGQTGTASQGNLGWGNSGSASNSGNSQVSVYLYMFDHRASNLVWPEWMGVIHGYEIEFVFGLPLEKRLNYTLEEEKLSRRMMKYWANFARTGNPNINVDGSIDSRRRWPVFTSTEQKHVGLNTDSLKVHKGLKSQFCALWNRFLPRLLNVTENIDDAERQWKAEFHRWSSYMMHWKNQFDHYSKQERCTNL
Butyrylcholinesterase (Rattus norvegicus), sequence (Q9JKC1 as listed by the source): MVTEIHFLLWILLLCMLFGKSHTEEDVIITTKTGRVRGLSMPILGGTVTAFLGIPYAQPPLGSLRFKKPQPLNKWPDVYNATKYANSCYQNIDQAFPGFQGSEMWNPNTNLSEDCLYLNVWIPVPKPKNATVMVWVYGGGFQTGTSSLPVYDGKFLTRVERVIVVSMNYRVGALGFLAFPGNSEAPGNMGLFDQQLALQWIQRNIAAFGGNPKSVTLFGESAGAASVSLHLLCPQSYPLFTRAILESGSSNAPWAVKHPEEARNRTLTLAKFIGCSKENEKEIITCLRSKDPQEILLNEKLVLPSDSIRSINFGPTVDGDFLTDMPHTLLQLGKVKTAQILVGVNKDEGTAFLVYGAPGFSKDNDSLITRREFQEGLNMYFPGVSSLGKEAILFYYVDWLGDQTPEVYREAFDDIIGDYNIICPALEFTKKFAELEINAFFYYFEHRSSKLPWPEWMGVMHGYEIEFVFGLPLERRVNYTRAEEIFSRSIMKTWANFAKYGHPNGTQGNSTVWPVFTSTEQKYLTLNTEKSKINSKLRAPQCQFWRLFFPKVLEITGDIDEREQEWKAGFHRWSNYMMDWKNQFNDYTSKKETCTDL
Butyrylcholinesterase, sequence (Q9JKC1 whole entry): as the sequence (Q9JKC1 as listed by the source) above

`CCN(C)C(=O)Oc1cccc([C@H](C)N(C)C)c1`: the Activity result in data set [1] and in data set [2] was “tde” in each case.
`C#CCN1CCN(Cc2ccc(O)c3ncccc23)CC1`: the Activity result with SH-SY5Y [3] was “Non-toxic”; with SH-SY5Y [4], 60%; in the data set with SH-SY5Y [5], 87%; with SH-SY5Y [6], 98%.
For `C#CCN1CCN(Cc2ccc(OC(=O)N(C)C)c3ncccc23)CC1`, the Activity entry in [1] is “tde”; in data set [2], “tde”; in the data set with SH-SY5Y [3], “Non-toxic”; in the data set on SH-SY5Y [4] it was “Non-toxic”; in the data set with SH-SY5Y [5], “Toxic”; in the data set with SH-SY5Y [6], “Toxic”. The IC50 at Acetylcholinesterase was determined as 0.5 µM; on Butyrylcholinesterase, 42.6 µM. Moreover, the Ratio IC50 in the data set filed under Rattus norvegicus worked out at 85. The outcome in data set [7] and in data set [8] was Active.

Usually IC50 stands for the point on the concentration scale where inhibition reaches its midpoint.

The values above are taken from ChEMBL document CHEMBL1137772, “Site-activated multifunctional chelator with acetylcholinesterase and neuroprotective-neurorestorative moieties for Alzheimer's therapy” (J Med Chem, 2009).
